{"source": "ChEMBL document CHEMBL1122075", "about": "“Absolute stereochemistry and dopaminergic activity of enantiomers of 2,3,4,5-tetrahydro-7,8-dihydroxy-1-phenyl-1H-3-benzazepine” (J Med Chem, 1982)", "key": {"Adenylate cyclase": {"target": "Adenylate cyclase", "experiment": "Tested for ability to stimulate dopamine sensitive adenylate cyclase in rat caudate homogenate", "summary_of_the_method": "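Rat striatal homogenates; dopamine-sensitive adenylate cyclase stimulation read as cyclic AMP production. EC50 is the molar concentration giving half-maximal stimulation of cAMP production over the concentration range tested.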"}, "Canis familiaris [1]": {"species": "Canis familiaris", "experiment": "Renal vascular resistance (RVR) in dog was determined", "type": "functional, Canis lupus familiaris", "summary_of_the_method": "(§1)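 Dogs anesthetized and surgically prepared for electromagnetic renal blood flow measurement, with carotid arterial pressure recorded. Drug infused into an antecubital vein at progressively increasing (generally threefold) concentrations to give cumulative dose-response data. RVR = mean arterial pressure / mean renal blood flow. ED15 is the average maximum cumulative dose lowering RVR by 15%.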"}, "Rattus norvegicus [2]": {"species": "Rattus norvegicus", "experiment": "Ability to induce contralateral rotations in rats having lesions in the substantia nigra.", "type": "functional", "summary_of_the_method": "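Rotation counts in rats carrying unilateral left substantia nigra lesions. RD500 is the dose calculated to give 500 body rotations over a 2-h test period.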"}, "Canis familiaris [3]": {"species": "Canis familiaris", "experiment": "Compound was tested for its renal vasodilator activity in dogs.", "type": "functional", "settings": "Canis lupus familiaris", "summary_of_the_method": "as §1"}, "Rattus norvegicus [4]": {"species": "Rattus norvegicus", "experiment": "Compound was tested for maximum response, the percent of cyclic AMP induced by 5 x 10 E-5 M dopamine"}, "Rattus norvegicus [5]": {"species": "Rattus norvegicus", "experiment": "Compound was tested for maximum response, the percent of cyclic AMP induced by 1 x 10 E-4 M dopamine", "type": "functional"}, "Canis familiaris [6]": {"species": "Canis familiaris", "experiment": "Renal vascular resistance (RVR) in dog was determined; Not statistically significant", "type": "functional, Canis lupus familiaris", "summary_of_the_method": "as §1"}, "Canis familiaris [7]": {"species": "Canis familiaris", "experiment": "Percent av maximum in dog was determined; Expressed as av max (%)", "type": "functional, Canis lupus familiaris"}}, "data": [{"smiles": "Cl.Oc1cc2c(cc1O)[C@@H](c1ccccc1)CNCC2", "values": [{"measurement": "EC50", "setting": "Adenylate cyclase", "result": 32, "unit": "nM"}, {"measurement": "RVR", "setting": "Canis familiaris [1]", "result": 18}, {"measurement": "RD500", "setting": "Rattus norvegicus [2]", "result": 0.5, "unit": "mg/kg"}, {"measurement": "ED15", "setting": "Canis familiaris [3]", "result": 0.025, "unit": "mg/kg"}, {"measurement": "Max response", "setting": "Rattus norvegicus [4]", "result": 66, "unit": "%"}]}, {"smiles": "Cl.Oc1cc2c(cc1O)[C@H](c1ccccc1)CNCC2", "values": [{"measurement": "Max response", "setting": "Rattus norvegicus [5]", "result": 27, "unit": "%"}, {"measurement": "RVR", "setting": "Canis familiaris [6]", "result": 9}, {"measurement": "RD500", "setting": "Rattus norvegicus [2]", "result": "> 2", "unit": "mg/kg"}, {"measurement": "ED15", "setting": "Canis familiaris [3]", "result": "> 0.55", "unit": "mg/kg"}, {"measurement": "Activity", "setting": "Canis familiaris [7]", "result": 9, "unit": "%"}]}, {"smiles": "Cl.Oc1cc2c(cc1O)C(c1ccccc1)CNCC2", "note": "(racemic)", "values": [{"measurement": "EC50", "setting": "Adenylate cyclase", "result": 71, "unit": "nM"}, {"measurement": "RVR", "setting": "Canis familiaris [1]", "result": 19}, {"measurement": "RD500", "setting": "Rattus norvegicus [2]", "result": 0.7, "unit": "mg/kg"}, {"measurement": "ED15", "setting": "Canis familiaris [3]", "result": 0.031, "unit": "mg/kg"}, {"measurement": "Max response", "setting": "Rattus norvegicus [4]", "result": 68, "unit": "%"}]}, {"smiles": "NCCc1ccc(O)c(O)c1", "note": "[DOPAMINE]", "values": [{"measurement": "EC50", "setting": "Adenylate cyclase", "result": 3500, "unit": "nM"}, {"measurement": "ED15", "setting": "Canis familiaris [3]", "result": 0.0027, "unit": "mg/kg"}]}]}
